According to ChEMBL document CHEMBL3414571, “The discovery of macrocyclic XIAP antagonists from a DNA-programmed chemistry library, and their optimization to give lead compounds with in vivo antitumor activity” (J Med Chem, 2015):
Calls of active or inactive are those of the source. The calls are words filed in the database; no cut-off is given here.

Columns and labels:
[1] = Inhibition of XIAP BIR2 (124 to 240 residues) C202A/C213G mutant (unknown origin) incubated for 60 mins by biotinylated SMAC peptide Alpha-screen assay; set-up: species or system Homo sapiens
[2] = test system: MDA-MB-231; experiment: Antiproliferative activity against human MDA-MB-231 cells assessed as inhibition of cell proliferation after 72 hrs by MTS assay; format: functional, cell-based; settings: MDA-MB-231, 72 h
[3] = Antiproliferative activity against human A875 cells assessed as inhibition of cell proliferation after 72 hrs by MTS assay; format: functional, cell-based; settings: A875, 72 h
[4] = test system: A549; experiment: Antiproliferative activity against human A549 cells assessed as inhibition of cell proliferation after 72 hrs by MTS assay; format: functional, cell-based; settings: A549, 72 h
[5] = Half life in Balb/C mouse at 0.2 mg/kg, iv administered as single dose by LC-MS/MS method; format: ADME, organism-based; set-up: dose 0.2 mg/kg, route intravenous; settings: in vivo
Summary of the method: (§1)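 Mice received one intravenous dose, and parent compound levels in blood were monitored over time. Plasma pharmacokinetic parameters were derived from these concentration–time profiles.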

[6] = Mean residence time in Balb/C mouse at 0.2 mg/kg, iv administered as single dose by LC-MS/MS method; format: ADME, organism-based; set-up: dose 0.2 mg/kg, route intravenous; settings: in vivo; summary of the method: as §1
[7] = Volume of distribution at steady state in Balb/C mouse at 0.2 mg/kg, iv administered as single dose by LC-MS/MS method; format: ADME, organism-based; set-up: dose 0.2 mg/kg, route intravenous; settings: in vivo, read-out: Vdss; summary of the method: as §1
[8] = test system: Mus musculus; experiment: AUClast in Balb/C mouse at 0.2 mg/kg, iv administered as single dose by LC-MS/MS method; format: ADME, organism-based, Plasma; set-up: dose 0.2 mg/kg, route intravenous, time 0 - last; settings: in vivo; summary of the method: as §1
[9] = biological target: E3 ubiquitin-protein ligase XIAP (Homo sapiens, UniProt P98170); experiment: Inhibition of XIAP BIR3 (241 to 356 residues) (unknown origin) incubated for 60 mins by fluoresceinated modified SMAC peptide based fluorescence polarization assay
Chain of E3 ubiquitin-protein ligase XIAP (P98170 whole entry, looked up, the tested form may be a part): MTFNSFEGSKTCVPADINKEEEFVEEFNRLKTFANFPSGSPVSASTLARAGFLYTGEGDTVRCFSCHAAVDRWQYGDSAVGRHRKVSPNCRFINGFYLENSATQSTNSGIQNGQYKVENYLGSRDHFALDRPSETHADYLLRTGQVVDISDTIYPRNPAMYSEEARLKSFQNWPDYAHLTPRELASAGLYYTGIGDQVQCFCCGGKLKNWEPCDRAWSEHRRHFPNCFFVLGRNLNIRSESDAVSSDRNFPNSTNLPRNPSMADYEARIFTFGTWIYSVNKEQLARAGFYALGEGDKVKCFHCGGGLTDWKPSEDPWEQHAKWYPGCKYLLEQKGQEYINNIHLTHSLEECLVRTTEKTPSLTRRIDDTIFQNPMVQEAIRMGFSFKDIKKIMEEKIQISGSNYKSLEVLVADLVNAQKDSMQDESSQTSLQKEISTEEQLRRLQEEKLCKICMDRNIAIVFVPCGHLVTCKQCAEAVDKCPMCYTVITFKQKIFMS

[10] = biological target: BIR2 domain of XIAP (Homo sapiens, UniProt P98170, C202A/C213G); experiment: Inhibition of XIAP BIR2-3 (124 to 356 residues) C202A/C213G mutant (unknown origin) in human THP1 cells using fluoresceinated caspase-3 substrate by caspase-3 rescue assay; format: cell-based, THP-1
Chain of BIR2 domain of XIAP (P98170 whole entry C202A/C213G, looked up, the tested form may be a part): as the sequence (P98170 whole entry, looked up, the tested form may be a part) above, with C202A, C213G counted along it

[11] = biological target: Baculoviral IAP repeat-containing protein 2 (Homo sapiens, UniProt Q13490); experiment: Inhibition of cIAP1 BIR2-3 (154 to 352 residues) (unknown origin) fluoresceinated dimeric SMAC peptide based fluorescence polarization assay
Chain of Baculoviral IAP repeat-containing protein 2 (Q13490 whole entry, the tested form may be a part): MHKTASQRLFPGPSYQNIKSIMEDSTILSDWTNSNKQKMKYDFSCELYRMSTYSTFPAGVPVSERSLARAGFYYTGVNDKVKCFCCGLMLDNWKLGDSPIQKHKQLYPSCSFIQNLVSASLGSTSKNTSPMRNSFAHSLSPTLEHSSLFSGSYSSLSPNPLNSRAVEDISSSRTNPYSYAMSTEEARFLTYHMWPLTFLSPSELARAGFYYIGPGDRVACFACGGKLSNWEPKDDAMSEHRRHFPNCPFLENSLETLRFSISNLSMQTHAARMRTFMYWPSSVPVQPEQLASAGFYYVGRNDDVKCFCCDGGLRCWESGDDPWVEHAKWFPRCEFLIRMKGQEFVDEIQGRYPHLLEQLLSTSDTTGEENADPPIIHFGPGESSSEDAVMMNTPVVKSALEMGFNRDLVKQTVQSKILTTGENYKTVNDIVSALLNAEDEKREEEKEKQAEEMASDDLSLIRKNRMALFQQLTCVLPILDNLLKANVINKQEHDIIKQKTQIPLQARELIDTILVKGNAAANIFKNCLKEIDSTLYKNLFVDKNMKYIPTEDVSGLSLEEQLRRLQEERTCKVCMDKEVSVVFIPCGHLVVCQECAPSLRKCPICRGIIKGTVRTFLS

[12] = Half life in Balb/C mouse at 1 mg/kg, iv administered as single dose by LC-MS/MS method; format: ADME, organism-based; set-up: dose 1 mg/kg, route intravenous; settings: in vivo; summary of the method: as §1
[13] = Mean residence time in Balb/C mouse at 1 mg/kg, iv administered as single dose by LC-MS/MS method; format: ADME, organism-based; set-up: dose 1 mg/kg, route intravenous; settings: in vivo; summary of the method: as §1
[14] = Volume of distribution at steady state in Balb/C mouse at 1 mg/kg, iv administered as single dose by LC-MS/MS method; format: ADME, organism-based; set-up: dose 1 mg/kg, route intravenous; settings: in vivo, read-out: Vdss; summary of the method: as §1
[15] = test system: Mus musculus; experiment: AUClast in Balb/C mouse at 1 mg/kg, iv administered as single dose by LC-MS/MS method; format: ADME, organism-based, Plasma; set-up: time 0 - last, dose 1 mg/kg, route intravenous; settings: in vivo; summary of the method: as §1
[16] = test system: Mus musculus; experiment: Toxicity in human MDA-MB-231 cells xenografted athymic (nu+/nu+) Balb/C mouse assessed as weight loss at 5 to 50 mg/kg, ip dosed every 3 days for total of 5 administrations; format: organism-based; set-up: dose 5-50 mg/kg, route intraperitoneal; settings: in vivo, 72 h
Summary of the method: (§2)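 Nude mice carrying subcutaneous MDA-MB-231 tumors staged to 100−150 mm3 were dosed intraperitoneally q3d × 5. Morbidity and body weight loss were monitored throughout the dosing regimen.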

[17] = Antitumor activity against human A875 cells xenografted in athymic (nu+/nu+) Balb/C mouse assessed as tumor growth inhibition at 50 mg/kg, ip dosed every 3 days for total of 5 administrations; format: functional; settings: 72 h, route intraperitoneal, read-out: TGI
Summary of the method: (§3)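 Tumor fragments or cells were implanted subcutaneously in athymic nude mice. Once tumors were staged to 100−150 mm3, mice were dosed intraperitoneally every 3 days for 5 doses (q3d × 5).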

[18] = test system: A875; experiment: Antitumor activity against human A875 cells xenografted in athymic (nu+/nu+) Balb/C mouse assessed as tumor growth inhibition at 50 mg/kg, ip dosed every 3 days for total of 5 administrations and measured on day 12 after last dose; format: functional, organism-based; set-up: dose 50 mg/kg; summary of the method: as §3
[19] = test system: MDA-MB-231; experiment: Antitumor activity against human MDA-MB-231 cells xenografted in athymic (nu+/nu+) Balb/C mouse assessed as tumor growth inhibition at 5 mg/kg, ip dosed every 3 days for total of 5 administrations; format: functional, organism-based; set-up: dose 5 mg/kg; summary of the method: as §3
[20] = test system: MDA-MB-231; experiment: Antitumor activity against human MDA-MB-231 cells xenografted in athymic (nu+/nu+) Balb/C mouse assessed as tumor growth inhibition at 20 mg/kg, ip dosed every 3 days for total of 5 administrations; format: functional, organism-based; set-up: dose 20 mg/kg; summary of the method: as §3
[21] = test system: MDA-MB-231; experiment: Antitumor activity against human MDA-MB-231 cells xenografted in athymic (nu+/nu+) Balb/C mouse assessed as tumor growth inhibition at 50 mg/kg, ip dosed every 3 days for total of 5 administrations; format: functional; settings: MDA-MB-231, ip, 72 h, route intraperitoneal, read-out: TGI; summary of the method: as §3
[22] = test system: Mus musculus; experiment: Toxicity in human MDA-MB-231 cells xenografted athymic (nu+/nu+) Balb/C mouse assessed as mouse morbidity at 5 to 50 mg/kg, ip dosed every 3 days for total of 5 administrations; format: organism-based; set-up: dose 5-50 mg/kg, route intraperitoneal; settings: in vivo, 72 h; summary of the method: as §2

| SMILES | IC50 [1] [nM] | IC50 [2] [nM] | IC50 [3] [nM] | IC50 [4] [nM] | IC50 [9] [nM] | EC50 [10] [nM] | further results |
| --- | --- | --- | --- | --- | --- | --- | --- |
| CN[C@@H](C)C(=O)N[C@H](C(=O)N1C[C@@H]2C[C@H]1C(=O)N[C@@H](Cc1ccc3ccccc3c1)C(=O)N[C@H](C(=O)O)Cc1ccc(cc1)OCc1cn(nn1)[C@H]1C[C@@H](C(=O)N[C@@H](Cc3ccc4ccccc4c3)C(=O)N[C@H](C(=O)O)Cc3ccc(cc3)OCc3cn2nn3)N(C(=O)[C@@H](NC(=O)[C@H](C)NC)C2CCCCC2)C1)C1CCCCC1 | 740 | 14 | 84 | > 25000 | – | – | half-life [5]: 114 min; MRT [6]: 150 min; Vd [7]: 0.7 L/kg; AUClast [8]: 457 ng·h/mL |
| CN[C@@H](C)C(=O)N[C@H](C(=O)N1C[C@@H]2C[C@H]1C(=O)N[C@@H](Cc1ccc3ccccc3c1)C(=O)N[C@H](C(=O)O)Cc1ccc(cc1)OCc1cn2nn1)C1CCCCC1 | 2270 | – | – | – | 235 | – | – |
| CN[C@@H](C)C(=O)N[C@H]1Cc2ccc(cc2)OCc2cn(nn2)CCOc2ccc(cc2)C[C@H](C(=O)O)NC(=O)[C@H](Cc2ccccc2)NC(=O)[C@@H]2CCCN2C1=O | 7990 | – | – | – | 2880 | – | – |
| CN[C@@H](C)C(=O)N[C@H](C(=O)N1C[C@@H]2C[C@H]1C(=O)N[C@@H](Cc1ccc3ccccc3c1)C(=O)N[C@H](C(=O)O)Cc1cn(nn1)[C@H]1C[C@@H](C(=O)N[C@@H](Cc3ccc4ccccc4c3)C(=O)N[C@H](C(=O)O)Cc3cn2nn3)N(C(=O)[C@@H](NC(=O)[C@H](C)NC)C(C)C)C1)C(C)C | 300 | 2010 | 6140 | > 25000 | 65 | 49 | IC50 [11]: 3 nM; half-life [12]: 9.6 min; MRT [13]: 15 min; Vd [14]: 0.18 L/kg; AUClast [15]: 1070 ng·h/mL |
| CN[C@@H](C)C(=O)N[C@H](C(=O)N1C[C@@H]2C[C@H]1C(=O)N[C@@H](Cc1ccccc1)C(=O)N[C@H](C(=O)O)Cc1ccc(cc1)OCc1cn2nn1)C(C)C | 139 | 12500 | > 10000 | > 25000 | 160 | 1400 | – |
| CN[C@@H](C)C(=O)N[C@H]1CCCCNC(=O)CCc2cn(nn2)CCOc2ccc(cc2)C[C@@H](C(=O)O)NC(=O)[C@H](Cc2ccccc2)NC(=O)[C@@H]2CCCN2C1=O | > 18800 | – | – | – | 1490 | – | – |
| CN[C@@H](C)C(=O)N[C@H](C(=O)N1C[C@@H]2C[C@H]1C(=O)N[C@@H](Cc1ccc3ccccc3c1)C(=O)N[C@H](C(=O)O)Cc1ccc(cc1)OCc1cn(nn1)[C@H]1C[C@@H](C(=O)N[C@@H](Cc3ccc4ccccc4c3)C(=O)N[C@H](C(=O)O)Cc3ccc(cc3)OCc3cn2nn3)N(C(=O)[C@@H](NC(=O)[C@H](C)NC)C(C)(C)C)C1)C(C)(C)C | 97 | 26 | 77 | > 25000 | – | – | Activity [16]: Non-toxic; inhibition in vivo at 50 mg/kg [17]: 148%; TGI [18]: Active; half-life [12]: 51 min; MRT [13]: 47.4 min; Vd [14]: 0.34 L/kg; AUClast [15]: 1550 ng·h/mL; TGI [19]: inactive; TGI [20]: inactive; inhibition in vivo at 50 mg/kg [21]: 78%; Activity [22]: Non-toxic |
| CN[C@@H](C)C(=O)N[C@H](C(=O)N1C[C@@H]2C[C@H]1C(=O)N[C@@H](Cc1cccc3ccccc13)C(=O)N[C@H](C(=O)O)Cc1ccc(cc1)OCc1cn(nn1)[C@H]1C[C@@H](C(=O)N[C@@H](Cc3cccc4ccccc34)C(=O)N[C@H](C(=O)O)Cc3ccc(cc3)OCc3cn2nn3)N(C(=O)[C@@H](NC(=O)[C@H](C)NC)C(C)C)C1)C(C)C | 219 | 197 | 422 | > 25000 | 29 | 34 | – |
| CN[C@@H](C)C(=O)N[C@H]1Cc2cn(nn2)CCOc2ccc(cc2)C[C@@H](C(=O)O)NC(=O)[C@H](Cc2ccccc2)NC(=O)[C@@H]2CCCN2C1=O | > 18800 | – | – | – | 1320 | – | – |
